Each block holds one molecule with its values, some of them ahead of it. Calls of active or inactive are those of the source. The calls are words filed in the database; no cut-off is given here.
How the values were obtained:
[1] = biological target: T1, Interleukin-8 receptors, CXCR1/CXCR2 (Homo sapiens, UniProt P25025+P25024); experiment: Antagonist activity at CXCR1/CXCR2 in human PMN cells assessed as inhibition of GROalpha-mediated intracellular calcium release; assay type: functional, cell-based
T1 sequence (P25025 whole entry): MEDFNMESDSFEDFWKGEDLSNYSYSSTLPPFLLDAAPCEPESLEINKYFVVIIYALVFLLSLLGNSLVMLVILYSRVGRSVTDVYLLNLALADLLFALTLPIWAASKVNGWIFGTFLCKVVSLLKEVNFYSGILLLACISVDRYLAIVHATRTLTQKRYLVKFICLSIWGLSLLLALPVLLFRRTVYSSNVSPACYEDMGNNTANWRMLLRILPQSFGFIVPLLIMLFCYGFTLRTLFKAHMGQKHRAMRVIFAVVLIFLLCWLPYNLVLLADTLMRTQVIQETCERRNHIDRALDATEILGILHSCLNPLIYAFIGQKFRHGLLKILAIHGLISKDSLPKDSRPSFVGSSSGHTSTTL
T1 sequence (P25024 whole entry): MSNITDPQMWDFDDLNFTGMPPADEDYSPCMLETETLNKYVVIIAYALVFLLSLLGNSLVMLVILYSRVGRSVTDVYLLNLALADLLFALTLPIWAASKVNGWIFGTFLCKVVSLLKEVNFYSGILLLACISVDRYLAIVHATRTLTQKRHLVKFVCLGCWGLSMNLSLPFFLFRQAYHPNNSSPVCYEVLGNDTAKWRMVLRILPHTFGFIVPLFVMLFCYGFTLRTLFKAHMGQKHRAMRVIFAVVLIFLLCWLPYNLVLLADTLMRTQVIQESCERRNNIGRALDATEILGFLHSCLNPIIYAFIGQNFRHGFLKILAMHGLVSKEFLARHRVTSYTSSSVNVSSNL

Rattus norvegicus [2] = experiment: AUC in rat at 1 mg/kg, iv by LC-MS/MS analysis; assay type: ADME, organism-based, Plasma; parameters: dose 1 mg/kg, route intravenous; conditions: in vivo
Outline: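 Rats were dosed intravenously at 1 mg/kg. Plasma levels were measured by LC-MS/MS against a calibration curve of compound spiked into rat plasma and run alongside the samples. AUC was taken from the plasma concentration vs. time curve.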

[3] = biological target: T2, C-X-C chemokine receptor type 2 (Homo sapiens, UniProt P25025); experiment: Inhibition of CXCR2 (unknown origin) expressed in PathHunter celline by beta-arrestin assay
T2 sequence (P25025 whole entry): T1 sequence (P25025 whole entry)

Rattus norvegicus [4] = experiment: AUC in rat at 1 mg/kg, po by LC-MS/MS analysis; assay type: ADME, organism-based, Plasma; parameters: dose 1 mg/kg, route oral; conditions: in vivo, BLD = below limit of detection
Outline: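 Rats were dosed at 1 mg/kg by oral gavage. Plasma levels were measured by LC-MS/MS against a concurrently run calibration curve of compound spiked into rat plasma.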

Liver microsome = experiment: Metabolic stability in rat liver microsomes assessed as compound remaining at 1 uM after 60 mins by LC-MS analysis; assay type: ADME; conditions: 1 h
Outline: (§1)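 Compound at 1 µM was incubated with rat or monkey liver microsomes for 60 min at 37°C. Samples taken at 0 and 60 min were analysed by LC-MS for % parent remaining.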

[5] = Metabolic stability in monkey liver microsomes assessed as compound remaining at 1 uM after 60 mins by LC-MS analysis; assay type: ADME, Macaca mulatta; conditions: rhesus monkey, 1 h; outline: as §1
[6] = biological target: T3, C-X-C chemokine receptor type 1 (Homo sapiens, UniProt P25024); experiment: Inhibition of CXCR1 (unknown origin) transfected with RBL cells; assay type: cell-based
T3 sequence (P25024 whole entry): T1 sequence (P25024 whole entry)

[7] = biological target: T2, C-X-C chemokine receptor type 2; experiment: Inhibition of CXCR2 (unknown origin) transfected with RBL cells; assay type: cell-based
Outline: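 RBL cells stably transfected with CXCR2 were used to measure antagonist activity at the receptor.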

Rattus norvegicus [8] = experiment: Inhibition of macrophage influx in ozone Sprague-Dawley rat model of pulmonary inflammation at 1 mg/kg, iv after 24 hrs; assay type: functional, organism-based; parameters: dose 1 mg/kg
Outline: (§2)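 Sprague-Dawley rats, n = 4 per group, were dosed iv at 1 mg/kg (or vehicle) at t = 0, 5 and 9 h. They were exposed to air or 1 ppm ozone for 4 h and sacrificed at 24 h for bronchoalveolar lavage. BALF cells were Wright-Giemsa stained and counted (PMNs, macrophages). BALF protein was measured by Bradford assay as lung leakage.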

Rattus norvegicus [9] = experiment: Inhibition of lung leakage in ozone Sprague-Dawley rat model of pulmonary inflammation at 1 mg/kg, iv after 24 hrs; assay type: functional, organism-based; parameters: dose 1 mg/kg; outline: as §2
Rattus norvegicus [10] = experiment: Inhibition of neutrophil influx in ozone Sprague-Dawley rat model of pulmonary inflammation assessed as decrease in PMN influx into lungs at 1 mg/kg, iv after 24 hrs; assay type: functional, organism-based; parameters: dose 1 mg/kg; outline: as §2

SMILES: O=C(Nc1ccc(F)cc1)c1ccc(SCc2ccc(B(O)O)cc2)nc1
- IC50 [1]: 90 nM

SMILES: COc1cc(CSc2ccc(C(=O)Nc3ccc(F)cc3)cn2)c(B(O)O)cc1OC
- IC50 [1]: > 10000 nM

SMILES: O=C(Nc1ccc(F)cc1)c1ccc(SCc2cc3c(cc2B(O)O)OCO3)nc1
- IC50 [1]: > 10000 nM

SMILES: COc1ccc(B(O)O)c(CSc2ccc(C(=O)Nc3ccc(F)cc3)cn2)c1
- IC50 [1]: 80 nM

SMILES: O=C(Nc1ccc(F)cc1)c1ccc(SCc2cc(F)ccc2B(O)O)nc1
- IC50 [1]: 52 nM

SMILES: O=C(Nc1ccc(F)cc1)c1ccc(SCc2cc(OC(F)(F)F)ccc2B(O)O)nc1
- AUC (Rattus norvegicus [2]): 5.4 µM·h
- AUC (Rattus norvegicus [4]): BLD
- inhibition (Rattus norvegicus [8]): Active
- inhibition (Rattus norvegicus [9]): Active
- Stability (Liver microsome): 92%
- inhibition (Rattus norvegicus [10]): Active
- Stability [5]: 95%

Next, values leading:

- IC50 [1]: 387 nM
SMILES: O=C(Nc1ccc(F)cc1)c1ccc(SCCc2ccccc2B(O)O)nc1

- IC50 [1]: 689 nM
SMILES: O=C(Nc1ccc(F)cc1)c1ccc(SCCCCB(O)O)nc1

- AUC (Rattus norvegicus [2]): 0.39 µM·h
- IC50 [3]: 730 nM
- AUC (Rattus norvegicus [4]): BLD
- Stability (Liver microsome): 37%
- Stability [5]: 25%
- IC50 [6]: 903 nM
- IC50 [1]: 38 nM
- IC50 [7]: 356 nM
SMILES: O=C(Nc1ccc(F)cc1)c1ccc(SCc2ccccc2B(O)O)nc1

- IC50 [1]: 1220 nM
SMILES: O=C(Nc1ccc(F)cc1)c1ccc(SCc2cccc(B(O)O)c2)nc1

Reference: ChEMBL document CHEMBL3425456, “Boronic acid-containing CXCR1/2 antagonists: Optimization of metabolic stability, in vivo evaluation, and a proposed receptor binding model” (Bioorg Med Chem Lett, 2015)
